The test system of assay [1] is Staphylococcus aureus. The experiment in a line: Antimicrobial activity against oxacillin- and methicillin-resistant Staphylococcus aureus isolate Sa-OXA-R2 after 18 to 24 hrs by alamar blue assay. It counts as functional. In a few lines:
(§1)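 Broth microdilution per NCCLS standard, Mueller-Hinton broth, 8-point twofold dilutions; exponentially growing cells at 5 10^5 cells/ml with compound, 18–24 h at 37 C; 20% Alamar blue added, fluorescence read; MIC90 taken as lowest concentration preventing at least 90% growth.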
In general terms: Resazurin is reduced to fluorescent resorufin, in cell work by metabolically active cells.

In a further assay the test system is Bacillus subtilis. The experiment in a line: Antimicrobial activity against Bacillus subtilis ATCC 23857 after 18 to 24 hrs by alamar blue assay. It counts as functional. In a few lines:
(§2)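 Broth microdilution per NCCLS in Mueller-Hinton broth, 8-point twofold dilutions, 384-well format. Exponential-phase cells at 5 × 10^5 cells/ml incubated with compound 18–24 h at 37 °C, then 20% Alamar blue added and fluorescence read. MIC90 taken as the lowest concentration preventing at least 90% bacterial growth.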

The subject of assay [2] is Escherichia coli. The experiment in a line: Antimicrobial activity against Escherichia coli ATCC […] after 18 to 24 hrs by alamar blue assay. The format is functional. The conditions noted are these: Escherichia coli. The essentials: as §2
For the next assay, the system named is Pseudomonas aeruginosa. The experiment in a line: Antimicrobial activity against Pseudomonas aeruginosa ATCC 25619 after 18 to 24 hrs by alamar blue assay. It counts as functional. Particulars: Pseudomonas aeruginosa, ATCC 25619; read-out: MIC. The essentials: as §2
Another assay deals with Acinetobacter baumannii. The experiment in a line: Antimicrobial activity against Acinetobacter baumannii ATCC 49139 after 18 to 24 hrs by alamar blue assay. The format is functional. Particulars: Acinetobacter baumannii, ATCC 49139; read-out: MIC. The essentials: as §2
The subject of assay [3] is Stenotrophomonas maltophilia. The experiment in a line: Antimicrobial activity against Stenotrophomonas maltophilia ATCC 13637 after 18 to 24 hrs by alamar blue assay. Particulars: Stenotrophomonas maltophilia, ATCC 13637; read-out: MIC. The format is functional. In a few lines:
as §2

Another assay has as its system Serratia marcescens. The experiment in a line: Antimicrobial activity against Serratia marcescens ATCC 14756 after 18 to 24 hrs by alamar blue assay. The format is functional. Particulars: Serratia marcescens, ATCC 14756; read-out: MIC. In a few lines: as §2
Assay [4] has as its system Mycolicibacterium smegmatis. The experiment in a line: Antimicrobial activity against Mycobacterium smegmatis BCRC 11565 after 18 to 24 hrs by alamar blue assay. It counts as functional. Particulars: Mycolicibacterium smegmatis, BCRC 11565. The essentials:
as §2

Assay [5] is described as follows: Inhibition of transglycosylase assessed as inhibition of NBD- labelled lipid II polymerization. The essentials:
(§3)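 100 µM NBD-labelled lipid II incubated 30 min with full-length PBP (EC, SA or Mtb) and 10 ng/µl N-acetylmuramidase in 50 mM Tris-HCl pH 8.0, 10 mM MgCl2, 0.1% Triton X-100, 10% DMSO, 15% MeOH. Supernatant run on anion-exchange HPLC with 20 mM–0.5 M ammonium acetate gradient. Inhibition calculated from substrate peak-area percentage. IC50 determined. S. aureus strains share one SA enzyme.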

Assay [6] concerns Staphylococcus aureus. The experiment in a line: Antimicrobial activity against methicillin-resistant Staphylococcus aureus isolate NTUH4722 after 18 to 24 hrs by alamar blue assay. The format is functional. The essentials:
as §1

Assay [7] in a line: Inhibition of transglycosylase in Escherichia coli ATCC […] assessed as inhibition of NBD- labelled lipid II polymerization. In a few lines: as §3
Assay [8] in a line: Inhibition of transglycosylase in Staphylococcus aureus ATCC 29213 assessed as inhibition of NBD- labelled lipid II polymerization. In a few lines:
as §3

The nature of assay [9]: Inhibition of transglycosylase in Staphylococcus aureus ATCC 33592 assessed as inhibition of NBD- labelled lipid II polymerization. The essentials: as §3
The nature of assay [10]: Inhibition of transglycosylase in Staphylococcus aureus isolate NTUH4722 assessed as inhibition of NBD- labelled lipid II polymerization. In a few lines: as §3
A short description of assay [11]: Inhibition of transglycosylase in Staphylococcus aureus isolate Sa-OXA-R2 assessed as inhibition of NBD- labelled lipid II polymerization. In a few lines: as §3
The test system of assay [12] is Staphylococcus aureus. The experiment in a line: Antimicrobial activity against methicillin-resistant Staphylococcus aureus ATCC 33592 after 18 to 24 hrs by alamar blue assay. Particulars: Staphylococcus aureus, ATCC 33592. The format is functional. In a few lines:
as §1

Assay [13] concerns Escherichia coli. The experiment in a line: Displacement of fluorescein-labeled moenomycin from transglycosylase in Escherichia coli ATCC […] assessed as inhibition of lipid II polymerization at 100 uM after 30 mins by fluorescence anisotropy binding assay. In general terms: Polarisation of emitted light reports the rotation of a fluorescent probe.
Assay [14] relates to Staphylococcus aureus. The experiment in a line: Antimicrobial activity against wild-type Staphylococcus aureus ATCC 29213 after 18 to 24 hrs by alamar blue assay. The conditions noted are these: Staphylococcus aureus, ATCC 29213.
Assay [15] is described as follows: Displacement of fluorescein-labeled moenomycin from transglycosylase in Escherichia coli ATCC […] assessed as inhibition of lipid II polymerization after 30 mins by fluorescence anisotropy binding assay. On the set-up: species or system Staphylococcus aureus. In a few lines:
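Full-length bifunctional PBP (TGase) at 10 µg/ml mixed with 100 nM fluorescent moenomycin in 10 mM Tris, 100 mM NaCl, pH 8.0, in 1536-well plates. 1 µl of 1 mM compound stock added. 10 µM moenomycin and 2.5% DMSO served as positive and negative controls. After 30 min, drop in fluorescence anisotropy read. Ki derived from Kd and IC50. Same SA enzyme serves all S. aureus strains.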

Assay [16] in a line: Displacement of fluorescein-labeled moenomycin from Mycobacterium tuberculosis transglycosylase assessed as inhibition of lipid II polymerization after 30 mins by fluorescence anisotropy binding assay. The essentials:
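Full-length bifunctional PBP (10 µg/ml) with 100 nM fluorescein-labelled moenomycin in 10 mM Tris, 100 mM NaCl, pH 8.0; compound added from 1 mM stocks; 30 min incubation, anisotropy decrease read; 10 µM moenomycin and 2.5% DMSO controls. For dose series, Ki derived from probe Kd and IC50.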

Assay [17] is described as follows: Inhibition of Mycobacterium tuberculosis transglycosylase assessed as inhibition of NBD- labelled lipid II polymerization. In a few lines: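 Full-length PBP incubated 30 min with 100 µM NBD-labelled lipid II, 10 ng/µl N-acetylmuramidase in 50 mM Tris-HCl pH 8.0, 10 mM MgCl2, 0.1% Triton X-100, 10% DMSO, 15% MeOH; supernatant on anion-exchange HPLC, ammonium acetate gradient (20 mM–0.5 M); inhibition from substrate peak area percentage.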

The structures appear in SMILES notation. In brackets after ≈: the same amount, converted by molar mass. Activity calls are given as the source filed them. No cut-off for these calls is given here. Where only a bound is given, the exact number is not on record here.

By MIC90 is commonly meant the lowest concentration that inhibits either 90% of growth or 90% of the strains tested, depending on the study. Low values mean higher susceptibility, high ones lower susceptibility. As usually defined, the MIC is the lowest concentration that inhibits growth of the organism. A word on the IC90: it is the concentration at which the effect reaches the 90% level. As a reminder, the IC50 is the concentration at which inhibition is half-maximal. By Ki is commonly meant a measure of affinity in units of concentration, obtained from inhibition or displacement.

On to `Cc1ccc(C(C)C)c(Oc2cc(Cl)ccc2NC(=O)c2cc(Br)cc(Br)c2O)c1`, for which the MIC90 with Staphylococcus aureus [1] is 0.45 µM (≈ 0.249 µg/mL); in the assay on Escherichia coli [2], above 512 µM; in assay [4] it was 3.6 µM (≈ 1.99 µg/mL); in the assay on Staphylococcus aureus [6], 1.8 µM (≈ 0.997 µg/mL); with Staphylococcus aureus [12], 1.8 µM (≈ 0.997 µg/mL); against Staphylococcus aureus [14] it was 1.8 µM (≈ 0.997 µg/mL). Besides, the MIC was below 0.03 µg/mL in the assay with Bacillus subtilis; 16 µg/mL (≈ 28.9 µM) in the assay with Pseudomonas aeruginosa; 16 µg/mL (≈ 28.9 µM) in the assay on Acinetobacter baumannii; 16 µg/mL (≈ 28.9 µM) in assay [3]; 16 µg/mL (≈ 28.9 µM) with Serratia marcescens. Besides, in [5], the IC90 was below 25 µM. Besides, the 50% inhibitory concentration (IC50) turned out to be 2700 nM in assay [7]; 19.6 µM in assay [8]; 19.6 µM in assay [9]; 19.6 µM in [10]; 19.6 µM in assay [11]. Besides, the result in the assay with Escherichia coli [13] was inactive.

Consider `C=C(C/C=C(\C)CCC=C(C)C)CCC(C)(C)/C=C/CC/C(C)=C/CO[C@@H](COP(=O)(O)O[C@H]1O[C@H](C(N)=O)[C@@](C)(O)[C@H](OC(N)=O)[C@H]1O[C@@H]1O[C@H](CO[C@@H]2O[C@H](CO)[C@@H](O)[C@H](O)[C@H]2O)[C@@H](O[C@@H]2O[C@H](C)[C@@H](O[C@@H]3O[C@H](C(=O)NC4=C(O)CCC4=O)[C@H](O)[C@H](O)[C@H]3O)[C@H](O)[C@H]2NC(C)=O)[C@H](O)[C@H]1NC(C)=O)C(=O)O` [MOENOMYCIN A], for which the MIC90 with Staphylococcus aureus [1] amounted to 33 µM (≈ 52.2 µg/mL); against Escherichia coli [2], 160 µM (≈ 253 µg/mL); in assay [4], 2.5 µM (≈ 3.96 µg/mL); against Staphylococcus aureus [6] it was 33 µM (≈ 52.2 µg/mL); in the assay on Staphylococcus aureus [12], 11 µM (≈ 17.4 µg/mL); with Staphylococcus aureus [14], 3 µM (≈ 4.75 µg/mL). Moreover, the Ki in [15] is 1100 nM; in [16] it was 9.8 µM. The IC50 in assay [7] is 28 nM; in [8], 0.034 µM; in assay [9], 0.034 µM; in assay [10], 0.034 µM; in assay [11], 0.034 µM; in [17] it was 50 nM.

(Values after ChEMBL document CHEMBL1629439, “High-throughput identification of antibacterials against methicillin-resistant Staphylococcus aureus (MRSA) and the transglycosylase” (Bioorg Med Chem, 2010).)
